≈ marks a conversion by molar mass, not a printed value. Calls of active or inactive are those of the source. The calls are words filed in the database; no cut-off is given here.
Assays:
[1] = target: T1, Flavodoxin (Helicobacter pylori (strain ATCC 700392 / 26695) (Campylobacter pylori)) (UniProt O25776); test: Binding affinity to Helicobacter pylori flavodoxin by thermal upshift assay
T1 sequence (whole entry): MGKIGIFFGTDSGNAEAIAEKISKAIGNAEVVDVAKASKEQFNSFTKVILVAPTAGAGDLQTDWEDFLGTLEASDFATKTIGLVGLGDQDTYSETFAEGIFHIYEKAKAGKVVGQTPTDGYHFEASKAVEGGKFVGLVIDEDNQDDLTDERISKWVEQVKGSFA

[2] = tested on: Escherichia coli; test: Effect on growth of Escherichia coli DH5[alpha] after 48 hrs by resazurin-dye based microdilution assay; assay type: organism-based
[3] = target: T1, Flavodoxin (Helicobacter pylori (strain ATCC 700392 / 26695) (Campylobacter pylori)); test: Inhibition of flavodoxin in Mnz-resistant Helicobacter pylori NCTC 11637 ATCC 43504 assessed as reduction in bacterial growth measured after 48 hrs by resazurin staining-based microdilution method; settings: Helicobacter pylori NCTC 11637 = CCUG 17874 = ATCC 43504
Procedure, shortened: (§1)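 Broth microdilution in brain heart infusion with 4% FBS. Inoculum diluted to OD600 0.01. Two-fold dilutions from a DMSO stock cover 64–0.031 μg/mL, with DMSO ≤1% v/v. Incubated 48 h at 37 °C under microaerophilic conditions. MIC is the lowest concentration giving complete growth inhibition, read by resazurin colour change and confirmed by spotting on blood agar. Run twice in triplicate.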

[4] = Cytotoxicity against human HeLa cells assessed as reduction in cell viability by XTT assay; assay type: cell-based; settings: read-out: MCC50
Procedure, shortened: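 HeLa cells grown in DMEM with 10% FBS, penicillin and streptomycin at 37 °C, 5% CO2; 30 000 cells/well. XTT viability read at 450 and 650 nm. MCC50 (50% lysis) came from viability-versus-concentration curves. Two experiments, each in triplicate.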

[5] = target: T1, Flavodoxin (Helicobacter pylori (strain ATCC 700392 / 26695) (Campylobacter pylori)); test: Binding affinity to Helicobacter pylori flavodoxin by isothermal titration calorimetric method
[6] = target: T1, Flavodoxin (Helicobacter pylori (strain ATCC 700392 / 26695) (Campylobacter pylori)); test: Inhibition of flavodoxin in Helicobacter pylori ATCC 700392 26695 assessed as reduction in bacterial growth measured after 48 hrs by resazurin staining-based microdilution method; settings: Helicobacter pylori 26695; procedure, shortened: as §1
[7] = target: T1, Flavodoxin (Helicobacter pylori (strain ATCC 700392 / 26695) (Campylobacter pylori)); test: Inhibition of flavodoxin in Helicobacter pylori SS1 assessed as reduction in bacterial growth measured after 48 hrs by resazurin staining-based microdilution method; procedure, shortened: as §1
[8] = tested on: Staphylococcus aureus; test: Effect on growth of Staphylococcus aureus ATCC 1228 after 48 hrs by resazurin-dye based microdilution assay; assay type: organism-based
[9] = Therapeutic index, ratio of MCC50 for human HeLa cells to MIC for inhibition of flavodoxin in metronidazole-resistant Helicobacter pylori isolate 1 assessed as reduction in bacterial growth; assay type: toxicity; settings: read-out: TI
Procedure, shortened: (§2)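 TI is MCC50/MIC. For MCC50, HeLa cells (30 000/well, DMEM with 10% FBS) were exposed to compound at 25–1000 μM final. Viability by XTT at 450/650 nm; MCC50 is the concentration giving 50% lysis from viability curves. Run twice in triplicate.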

[10] = Therapeutic index, ratio of MCC50 for human HeLa cells to MIC for inhibition of flavodoxin in clarithromycin/metronidazole-resistant Helicobacter pylori isolate 4 assessed as reduction in bacterial growth; assay type: toxicity; settings: read-out: TI; procedure, shortened: as §2
[11] = Therapeutic index, ratio of MCC50 for human HeLa cells to MIC for inhibition of flavodoxin in rifampicin-resistant Helicobacter pylori isolate 5 assessed as reduction in bacterial growth; assay type: toxicity; settings: read-out: TI; procedure, shortened: as §2
[12] = Therapeutic index, ratio of MCC50 for human HeLa cells to MIC for inhibition of flavodoxin in Mnz-resistant Helicobacter pylori NCTC 11637 ATCC 43504 assessed as reduction in bacterial growth; assay type: toxicity; settings: read-out: TI; procedure, shortened: as §2
[13] = Therapeutic index, ratio of MCC50 for human HeLa cells to MIC for inhibition of flavodoxin in clarithromycin/metronidazole-resistant Helicobacter pylori isolate 6 assessed as reduction in bacterial growth; assay type: toxicity; settings: read-out: TI; procedure, shortened: as §2
[14] = Therapeutic index, ratio of MCC50 for human HeLa cells to MIC for inhibition of flavodoxin in metronidazole-resistant Helicobacter pylori isolate 3 assessed as reduction in bacterial growth; assay type: toxicity; settings: read-out: TI; procedure, shortened: as §2
[15] = Therapeutic index, ratio of MCC50 for human HeLa cells to MIC for inhibition of flavodoxin in metronidazole-resistant Helicobacter pylori isolate 2 assessed as reduction in bacterial growth; assay type: toxicity; settings: read-out: TI; procedure, shortened: as §2
[16] = Therapeutic index, ratio of MCC50 for human HeLa cells to MIC for inhibition of flavodoxin in Helicobacter pylori ATCC 700392 26695 assessed as reduction in bacterial growth; assay type: toxicity; settings: HeLa cells versus Helicobacter pylori ATCC 700392 26695, read-out: TI; procedure, shortened: as §2
[17] = Therapeutic index, ratio of MCC50 for human HeLa cells to MIC for inhibition of flavodoxin in Helicobacter pylori SS1 assessed as reduction in bacterial growth; assay type: toxicity; settings: HeLa cells versus Helicobacter pylori SS1, read-out: TI; procedure, shortened: as §2
[18] = Toxicity in NMRI mouse infected with Helicobacter pylori SS1 assessed as change in body weight at 10 to 20 mg/100g, po administered daily via gavage for 8 days starting from 1 week post-infection; assay type: organism-based; settings: in vivo
Procedure, shortened: (§3)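 Female 6-week-old SPF NMRI mice infected orogastrically with Hp SS1 on days 1 and 3. Compound in 5–10% DMSO/olive oil (100 μL) given by daily oral gavage for 8 days from day 8. Body weight and appetite were monitored during treatment; infected controls received vehicle alone.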

[19] = Toxicity in NMRI mouse infected with Helicobacter pylori SS1 assessed as change in appetite at 10 to 20 mg/100g, po administered daily via gavage for 8 days starting from 1 week post-infection; assay type: organism-based; settings: in vivo; procedure, shortened: as §3
[20] = Toxicity in NMRI mouse assessed as change in body weight at 10 to 20 mg/100g, po administered daily via gavage for 8 days; assay type: organism-based; settings: in vivo, 192 h
[21] = Stability of the compound in DMSO-d6 at pH 1 incubated for 19 hrs under shaking condition by 1H-NMR analysis; assay type: physicochemical; settings: pH 1, 19 h
[22] = tested on: Helicobacter pylori; test: Antibacterial activity against Helicobacter pylori SS1 infected in NMRI mouse assessed as bacterial eradication at 20 mg/100g, po administered daily via gavage for 8 days starting from 1 week post-infection and measured 8 days post-last dose; assay type: functional, organism-based
Procedure, shortened: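 Female 6-week-old SPF NMRI mice, 7 per condition, infected orogastrically on days 1 and 3 with 100 μL Hp SS1 (5 × 10^8 CFU/mL). From day 8, compound given daily by oral gavage for 8 days in 100 μL of 5–10% DMSO/95–90% olive oil. Sacrificed day 24; stomach homogenate CFU/g counted after 5 days microaerophilic culture at 37 °C. Infected vehicle-treated controls; Mann-Whitney U and unpaired t tests, p ≤ 0.05.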

[23] = target: T1, Flavodoxin (Helicobacter pylori (strain ATCC 700392 / 26695) (Campylobacter pylori)); test: Inhibition of flavodoxin in metronidazole-resistant Helicobacter pylori isolate 1 assessed as reduction in bacterial growth measured after 48 hrs by resazurin staining-based microdilution method
Procedure, shortened: (§4)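 Clinical isolates from gastric biopsies of patients who failed ≥2 therapies; resistance classified by EUCAST breakpoints. […] Read by resazurin colour change as the lowest concentration giving complete growth inhibition.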

[24] = target: T1, Flavodoxin (Helicobacter pylori (strain ATCC 700392 / 26695) (Campylobacter pylori)); test: Inhibition of flavodoxin in metronidazole-resistant Helicobacter pylori isolate 2 assessed as reduction in bacterial growth measured after 48 hrs by resazurin staining-based microdilution method; procedure, shortened: as §4
[25] = target: T1, Flavodoxin (Helicobacter pylori (strain ATCC 700392 / 26695) (Campylobacter pylori)); test: Inhibition of flavodoxin in clarithromycin/metronidazole-resistant Helicobacter pylori isolate 4 assessed as reduction in bacterial growth measured after 48 hrs by resazurin staining-based microdilution method; procedure, shortened: as §4
[26] = target: T1, Flavodoxin (Helicobacter pylori (strain ATCC 700392 / 26695) (Campylobacter pylori)); test: Inhibition of flavodoxin in clarithromycin/metronidazole-resistant Helicobacter pylori isolate 6 assessed as reduction in bacterial growth measured after 48 hrs by resazurin staining-based microdilution method

SMILES	Activity [1]	Activity [2]	MIC [3] [µM]	CC50 [4] [mM]	Activity [5]	MIC [6] [µM]	MIC [7] [µM]	Activity [8]	selectivity ratio [9]	selectivity ratio [10]	selectivity ratio [11]	selectivity ratio [12]	selectivity ratio [13]	selectivity ratio [14]	selectivity ratio [15]	selectivity ratio [16]	selectivity ratio [17]	further results
ONCCc1ccccc1	Active	Non-Toxic	> 233	> 1	Active	> 233	> 233	Non-Toxic	–	–	–	–	–	–	–	–	–	–
O/N=C/Cc1cc(C(F)(F)F)cc(C(F)(F)F)c1	Active	Non-Toxic	59 (≈ 16 µg/mL)	> 0.5	Active	118 (≈ 32 µg/mL)	236 (≈ 64 µg/mL)	Non-Toxic	4.2	34	4.2	> 8.5	4.2	4.2	4.2	> 4.2	> 2.1	–
O=[N+]([O-])CCc1ccccc1	Active	Non-Toxic	212 (≈ 32 µg/mL)	> 1	Active	106 (≈ 16 µg/mL)	212 (≈ 32 µg/mL)	Non-Toxic	4.7	605	4.7	> 4.7	4.7	4.7	4.7	> 9.4	> 4.7	–
COc1ccc(CS(=O)(=O)c2ccc(N)c3nonc23)cc1	Active	Non-Toxic	100 (≈ 31.9 µg/mL)	> 1	Active	100 (≈ 31.9 µg/mL)	100 (≈ 31.9 µg/mL)	Non-Toxic	10	20	10	> 10	10	20	10	> 10	> 10	–
NCCc1ccccc1 [PHENETHYLAMINE]	Active	Non-Toxic	66 (≈ 8 µg/mL)	> 1	Active	66 (≈ 8 µg/mL)	132 (≈ 16 µg/mL)	Non-Toxic	–	–	–	> 15	–	–	–	> 15	> 7.6	Activity [18]: Non-Toxic; Activity [19]: Non-Toxic; Activity [20]: Non-Toxic
COc1ccc(C2(C)SCc3cc(C)c(C)cc3CS2)cc1	Active	–	3 (≈ 0.992 µg/mL)	–	Active	3 (≈ 0.992 µg/mL)	6.1 (≈ 2.02 µg/mL)	–	–	–	–	–	–	–	–	–	–	Stability [21]: Stable
O=[N+]([O-])CCc1cc(C(F)(F)F)cc(C(F)(F)F)c1	Active	Non-Toxic	56 (≈ 16.1 µg/mL)	> 1	Active	56 (≈ 16.1 µg/mL)	223 (≈ 64 µg/mL)	Non-Toxic	9	9	9	> 18	9	9	9	> 18	> 4.5	Activity [18]: Non-Toxic; Activity [19]: Non-Toxic; Activity [20]: Non-Toxic; Activity [22]: Active
Cc1ncc(N)n1CCO	Active	Non-Toxic	227 (≈ 32 µg/mL)	> 1	Active	453 (≈ 64 µg/mL)	> 453	Non-Toxic	–	–	–	> 4.4	–	–	–	> 2.2	–	–
Cc1ncc([N+](=O)[O-])n1CCO [METRONIDAZOLE]	Active	Non-Toxic	187 (≈ 32 µg/mL)	> 1	Active	12 (≈ 2.05 µg/mL)	2.9 (≈ 0.496 µg/mL)	Non-Toxic	–	–	–	> 5.3	–	–	–	> 83	> 345	–
COc1ccc(CSc2ccc([N+](=O)[O-])c3nonc23)cc1	Active	–	1.6 (≈ 0.508 µg/mL)	–	Active	6.3 (≈ 2 µg/mL)	0.78 (≈ 0.248 µg/mL)	–	–	–	–	–	–	–	–	–	–	Stability [21]: Stable
O=[N+]([O-])C1=Cc2cc(Cl)cc(Cl)c2OC1c1ccc(F)cc1 (stereo not drawn)	Active	–	0.37 (≈ 0.126 µg/mL)	–	Active	0.37 (≈ 0.126 µg/mL)	0.37 (≈ 0.126 µg/mL)	–	–	–	–	–	–	–	–	–	–	–
COc1ccc(CSc2ccc(N)c3nonc23)cc1	Active	–	27.8 (≈ 7.99 µg/mL)	–	Active	27.8 (≈ 7.99 µg/mL)	13.9 (≈ 3.99 µg/mL)	–	–	–	–	–	–	–	–	–	–	inhibition [23]: Active; inhibition [24]: Active; inhibition [25]: Active; Stability [21]: Stable; inhibition [26]: Active
COc1ccc(C[S+]([O-])c2ccc([N+](=O)[O-])c3nonc23)cc1 (stereo not drawn)	Active	Non-Toxic	6 (≈ 2 µg/mL)	0.179	Active	6 (≈ 2 µg/mL)	12 (≈ 4 µg/mL)	Non-Toxic	–	–	–	30	–	–	–	30	15	–

Reference: ChEMBL document CHEMBL4364284, “Design, Synthesis, and Efficacy Testing of Nitroethylene- and 7-Nitrobenzoxadiazol-Based Flavodoxin Inhibitors against Helicobacter pylori Drug-Resistant Clinical Strains and in Helicobacter pylori-Infected Mice” (J Med Chem, 2019)
